Results: PMC5094435 (Saudi Pharmaceutical Journal : SPJ, 2015)
Values after ≈ are worked out from the molar mass of the structure shown. Values joined by “and” are separate entries in the source; they are usually repeats but may differ in a detail not shown here. Identical values can stand only once.

Tests used:
[1] = system: Staphylococcus aureus (MTCC 96); test: Antibacterial activity; assay type: cell-based; conditions: MTCC96, read-out: MIC, S. aureus
Method in brief: (§1)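 Screened by a standard method against S. aureus MTCC 96, B. subtilis MTCC 121, E. coli MTCC 1652 and P. aeruginosa MTCC 741. Ciprofloxacin was the reference antibiotic. Only compounds active at 100 μg/mL went on to MIC determination.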

[2] = system: Escherichia coli (MTCC 1652); test: Antibacterial activity; assay type: cell-based; conditions: for MIC: Escherichia coli, MTCC1652, read-out: MIC, E. coli
Method in brief: as §1

[3] = system: Pseudomonas aeruginosa (MTCC 741); test: Antibacterial activity; assay type: cell-based; conditions: for MIC: Pseudomonas aeruginosa, MTCC741, read-out: MIC, P. aeruginosa
Method in brief: as §1

[4] = system: Bacillus subtilis (MTCC 121); test: Antibacterial activity; assay type: cell-based; conditions: MTCC121, read-out: MIC, B. subtilis
Method in brief: as §1

Aspergillus niger = test: Antifungal activity; assay type: cell-based; conditions: read-out: MIC, A. niger
Method in brief: (§2)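 Run by the poison food technique against Aspergillus niger and Aspergillus flavus. Fluconazole was the reference drug.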

Aspergillus flavus = test: Antifungal activity; assay type: cell-based; conditions: read-out: MIC, A. flavus
Method in brief: as §2

[5] = system: carrageenan induced edema; test: Anti-inflammatory activity, carrageenan induced rat paw edema; assay type: in vivo, Wistar rats; conditions: inhibition of edema, rats
Method in brief: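 Used the Winter et al. paw oedema method in Wistar rats of either sex (160–200 g), housed six per cage and acclimatised 48 h. Percent inhibition of oedema was calculated at 1, 2, 3 and 4 h. Diclofenac served as the standard drug.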

[6] = system: tail immersion (hot water 55 °C); test: Central analgesic activity, tail immersion method; assay type: in vivo, Swiss albino mice; conditions: mice, mean ± SEM; for Central analgesic activity [tail immersion (reaction time in min)] 1 h: 1 h after the dosing; for Central analgesic activity [tail immersion (reaction time in min)] 2 h: 2 h after the dosing
Method in brief: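 Used the same mice from the writhing test after a washout period. Each mouse was held in a restrainer and the protruding tail (up to 5 cm) was dipped in 55 °C water. Withdrawal time was recorded as reaction time at 1 h and 2 h post-dose. Data are mean ± SEM, analysed by ANOVA followed by Dunnett's t test.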

[7] = system: acetic acid induced writhing; test: Peripheral analgesic activity, acetic acid induced writhing method; assay type: in vivo, Swiss Albino mice; conditions: mice; for Peripheral analgesic activity (writhing test) No. of writhing: mean ± SEM; for Peripheral analgesic activity (writhing test) % Protection: vs control group
Method in brief: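 Writhing was induced with aqueous acetic acid in Swiss albino mice (20–30 g) of either sex, six per group. % Protection = (Wc − Wt)/Wc × 100, where Wc and Wt are the mean writhing counts of the control and test groups.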

mucosal damage = test: Acute ulcerogenic activity; assay type: in vivo, Albino rats; conditions: rats, mean ± SEM
Method in brief: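 Conducted in Albino rats (160–200 g, housed six per cage, acclimatised 48 h) following Cioli et al. Gastric mucosal damage was scored at the end of the study. Ulcerogenic potential (severity index) came from comparing the mean score of each treated group with that of the control rats.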

| MIC [1] | MIC [2] | MIC [3] | MIC [4] | MIC (Aspergillus niger) | MIC (Aspergillus flavus) | MIC, E. coli ([2]; E. coli (MTCC 1652)) | MIC, P. aeruginosa ([3]; P. aeruginosa (MTCC 741)) | SMILES | % Inhibition ± SEM After 1 h [5] | % Inhibition ± SEM After 2 h [5] | % Inhibition ± SEM After 3 h [5] | Central analgesic activity [tail immersion (reaction time in min)] 1 h [6] | Central analgesic activity [tail immersion (reaction time in min)] 2 h [6] | Peripheral analgesic activity (writhing test) No. of writhing [7] | Peripheral analgesic activity (writhing test) % Protection [7] | Ulcerogenic activity (severity index) (mucosal damage) | % Inhibition ± SEM After 4 h [5] |
| --- | --- | --- | --- | --- | --- | --- | --- | --- | --- | --- | --- | --- | --- | --- | --- | --- | --- |
| 25 µg/mL (≈ 49.3 µM) | 12.5 µg/mL (≈ 24.6 µM) | > 100 µg/mL | 25 µg/mL (≈ 49.3 µM) | 50 µg/mL (≈ 98.5 µM) | 25 µg/mL (≈ 49.3 µM) |  |  | O=C1C(=Cc2cc3cc(Cl)ccc3nc2Cl)C=C(c2ccc3ccccc3c2)N1Cc1ccccc1 [Compound 7b, 1-Benzyl-3-[(2,6-dichloroquinolin-3-yl)methylene]-5-(naphthalene-2-yl)-1H-pyrrol-2(3H)-one] | 84 ± 0.06^∗∗ % | 74 ± 0.21^∗∗ % | 70 ± 0.23^∗ % | 2.4 ± 0.3 min | 3.4 ± 0.2 min | 25.4 ± 4.8 | 39.52% | 0.36 ± 0.35^∗ |  |
| 25 µg/mL (≈ 48.3 µM) | 25 µg/mL (≈ 48.3 µM) | > 100 µg/mL | 25 µg/mL (≈ 48.3 µM) | 25 µg/mL (≈ 48.3 µM) | 50 µg/mL (≈ 96.5 µM) |  |  | O=C1C(=Cc2cc3cc([N+](=O)[O-])ccc3nc2Cl)C=C(c2ccc3ccccc3c2)N1Cc1ccccc1 [Compound 7d, 1-Benzyl-3-[(2-chloro-6-nitroquinolin-3-yl)methylene]-5-(naphthalene-2-yl)-1H-pyrrol-2(3H)-one] | 83 ± 0.06^∗∗ % | 73 ± 0.15^∗∗ % | 66 ± 0.26% | 3.2 ± 0.4^∗ min | 5.4 ± 1.9 min | 21.0 ± 10.0^∗ | 50% | 0.40 ± 0.32 |  |
| 12.5 µg/mL (≈ 23.4 µM) | 25 µg/mL (≈ 46.9 µM) | 50 µg/mL (≈ 93.7 µM) | 12.5 µg/mL (≈ 23.4 µM) | 25 µg/mL (≈ 46.9 µM) | 50 µg/mL (≈ 93.7 µM) |  |  | O=C1C(=Cc2cc3cc(Cl)ccc3nc2Cl)C=C(c2ccc(-c3ccccc3)cc2)N1Cc1ccccc1 [Compound 7f, 1-Benzyl-3-[(2,6-dichloroquinolin-3-yl)methylene]-5-(biphenyl-4-yl)-1H-pyrrol-2(3H)-one] | 84 ± 0.12% | 74 ± 0.19^∗∗ % | 63 ± 0.14^∗ % | 3.2 ± 0.2^∗ min | 6.2 min and 6.2 ± 1.5^∗ min | 12.8 ± 3.8^∗∗ |  | 0.53 ± 0.12 |  |
| 25 µg/mL (≈ 48.7 µM) | > 100 µg/mL | > 100 µg/mL | 50 µg/mL (≈ 97.5 µM) | 25 µg/mL (≈ 48.7 µM) | 50 µg/mL (≈ 97.5 µM) | did not show any inhibition | did not show any inhibition | Cc1ccc2nc(Cl)c(C=C3C=C(c4ccc(-c5ccccc5)cc4)N(Cc4ccccc4)C3=O)cc2c1 [Compound 7g, 1-Benzyl-3-[(2-chloro-6-methylquinolin-3-yl)methylene]-5-(biphenyl-4-yl)-1H-pyrrol-2(3H)-one] | 69 ± 0.03^∗∗ % | 54 ± 0.14^∗∗ % | 30 ± 0.20% |  |  |  |  |  | 40 ± 0.16% |
| 25 µg/mL (≈ 46 µM) | 50 µg/mL (≈ 91.9 µM) | 50 µg/mL (≈ 91.9 µM) | > 100 µg/mL | 50 µg/mL (≈ 91.9 µM) | > 100 µg/mL |  |  | O=C1C(=Cc2cc3cc([N+](=O)[O-])ccc3nc2Cl)C=C(c2ccc(-c3ccccc3)cc2)N1Cc1ccccc1 [Compound 7h, 1-Benzyl-3-[(2-chloro-6-nitroquinolin-3-yl)methylene]-5-(biphenyl-4-yl)-1H-pyrrol-2(3H)-one] | 36 ± 0.13% | 65 ± 0.24^∗∗ % | 58 ± 0.34^∗ % | 5.5 min and 5.5 ± 0.3^∗∗ min | 6.4 min and 6.4 ± 0.3^∗ min | 10.4 ± 3.7^∗∗ |  |  |  |

More lines, now with the values behind:

| SMILES | MIC [1] | MIC [2] | MIC [3] | MIC [4] | MIC (Aspergillus niger) | MIC (Aspergillus flavus) | MIC, E. coli ([2]; E. coli (MTCC 1652)) | MIC, P. aeruginosa ([3]; P. aeruginosa (MTCC 741)) | % Inhibition ± SEM After 1 h [5] | % Inhibition ± SEM After 2 h [5] | % Inhibition ± SEM After 3 h [5] | Central analgesic activity [tail immersion (reaction time in min)] 1 h [6] | Central analgesic activity [tail immersion (reaction time in min)] 2 h [6] | Peripheral analgesic activity (writhing test) No. of writhing [7] | Peripheral analgesic activity (writhing test) % Protection [7] | Ulcerogenic activity (severity index) (mucosal damage) | % Inhibition ± SEM After 4 h [5] |
| --- | --- | --- | --- | --- | --- | --- | --- | --- | --- | --- | --- | --- | --- | --- | --- | --- | --- |
| O=C1OC(c2ccc3ccccc3c2)=CC1=Cc1cc2cc(Cl)ccc2nc1Cl [Compound 5b, 3-[(2,6-Dichloroquinolin-3-yl)methylene]-5-(naphthalene-2-yl)furan-2(3H)-one] | 12.5 µg/mL (≈ 29.9 µM) | 25 µg/mL (≈ 59.8 µM) | 50 µg/mL (≈ 120 µM) | 12.5 µg/mL (≈ 29.9 µM) | 25 µg/mL (≈ 59.8 µM) | 50 µg/mL (≈ 120 µM) |  |  | 74 ± 0.18^∗∗ % | 67 ± 0.06^∗∗ % | 39 ± 0.29% | 3.2 ± 0.2^∗ min | 4.4 ± 0.5 min | 26.2 ± 4.1 | 37.61% | 0.33 ± 0.35^∗ |  |
| O=C1OC(c2ccc3ccccc3c2)=CC1=Cc1cc2cc([N+](=O)[O-])ccc2nc1Cl [Compound 5d, 3-[(2-Chloro-6-nitroquinolin-3-yl)methylene]-5-(naphthalene-2-yl)furan-2(3H)-one] | 12.5 µg/mL (≈ 29.1 µM) | 12.5 µg/mL (≈ 29.1 µM) | 25 µg/mL (≈ 58.3 µM) | 25 µg/mL (≈ 58.3 µM) | 25 µg/mL (≈ 58.3 µM) | 25 µg/mL (≈ 58.3 µM) |  |  | 79 ± 0.12^∗∗ % | 61 ± 0.15^∗∗ % | 56 ± 0.25^∗ % | 4.4 min and 4.4 ± 0.6^∗∗ min | 6.5 min and 6.5 ± 0.2 ^∗ min | 6.0 ± 2.2^∗∗ |  |  |  |
| O=C1OC(c2ccc(-c3ccccc3)cc2)=CC1=Cc1cc2cc([N+](=O)[O-])ccc2nc1Cl [Compound 5h, 3-[(2-Chloro-6-nitroquinolin-3-yl)methylene]-5-(biphenyl-4-yl)furan-2(3H)-one] | 25 µg/mL (≈ 55 µM) | 50 µg/mL (≈ 110 µM) | > 100 µg/mL | > 100 µg/mL | 25 µg/mL (≈ 55 µM) | 25 µg/mL (≈ 55 µM) |  |  | 73 ± 0.08^∗∗ % | 58 ± 0.15^∗∗ % | 50 ± 0.13% | 4.3 min and 4.3 ± 0.4^∗∗ min | 6.2 min and 6.2 ± 1.5^∗ min | 7.6 ± 2.3^∗∗ |  | 0.40 ± 0.36 |  |
| O=C1NC(c2ccc3ccccc3c2)=CC1=Cc1cc2cc(Cl)ccc2nc1Cl [Compound 6b, 3-[(2,6-Dichloroquinolin-3-yl)methylene]-5-(naphthalene-2-yl)-1H-pyrrol-2(3H)-one] | 6.25 µg/mL (≈ 15 µM) | 50 µg/mL (≈ 120 µM) | 50 µg/mL (≈ 120 µM) | 6.25 µg/mL (≈ 15 µM) | 12.5 µg/mL (≈ 30 µM) | 12.5 µg/mL (≈ 30 µM) |  |  | 62 ± 0.09^∗ % | 66 ± 0.18^∗∗ % | 53 ± 0.17% | 1.8 ± 0.2 min | 4.2 ± 0.6 min | 13.8 ± 4.4^∗ | 67.14% | 0.43 ± 0.33 |  |
| O=C(O)Cc1ccccc1Nc1c(Cl)cccc1Cl [Diclofenac, diclofenac, reference compound] |  |  |  |  |  |  |  |  |  |  |  | 8.2 ± 0.2^∗∗ min | 8.8 ± 0.2^∗∗ min | 4.2 ± 1.0^∗∗ | 90% | 0.86 ± 0.28 | 92% |
